Experiments:
[1] = tested on: Homo sapiens; experiment: fT>MIC in cystic fibrosis patient at 6 gram/70kg, iv administered as 6 mg/l infusion every 6 hrs; type: functional
In short: (§1)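 Monte Carlo simulation from the population PK model, using allometric scaling by fat-free mass. All regimens gave 6 g per 70 kg WT daily, as 30-min infusions q8h or q6h, prolonged 4–5-h infusions, or continuous infusion. Protein binding was assumed to be 11%, so only the non-protein-bound fraction counts. The PK-PD breakpoint was the MIC with target-attainment probability ≥90%.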

[2] = Terminal half life in cystic fibrosis patient at 2 gram, iv administered in 5 mins infusion; type: ADME, organism-based; conditions: human, in vivo, read-out: beta t1/2 (converted)
In short: (§2)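 Single-dose, single-centre, open, parallel-group trial in CF patients (n = 8) and healthy volunteers (n = 7). Each subject received 2 g ceftazidime by 5-min IV infusion; three CF patients received 1.5, 1 or 3 g instead. Venous plasma was sampled from 0 min to 12 h after the end of infusion. Drug was read at 275 nm (linear 0.6–200 mg/liter). Noncompartmental parameters were not body-size scaled.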

[3] = Terminal half life in cystic fibrosis patient at […], iv administered 20 mins infusion; type: ADME, organism-based; conditions: human, in vivo, read-out: beta t1/2 (converted)
[4] = tested on: Homo sapiens; experiment: Volume of distribution at steady state in healthy human subjects at 2 gram, iv administered in 5 mins infusion; type: ADME, organism-based; conditions: in vivo; in short: as §2
[5] = tested on: Homo sapiens; experiment: fT>MIC in healthy human subjects at 6 gram/70kg, iv administered as 8 mg/l infusion every 8 hrs; type: functional; in short: as §1
[6] = Total clearance in healthy human subjects at […], iv administered 20 mins infusion; type: ADME, organism-based; conditions: in vivo
[7] = Total clearance in juveline to adult cystic fibrosis patient; type: ADME, organism-based; conditions: human, in vivo
[8] = Total clearance in cystic fibrosis patient; type: ADME, organism-based; conditions: human, in vivo
[9] = Volume of distribution at steady state in cystic fibrosis patient at 2 gram, iv administered in 5 mins infusion; type: ADME, organism-based; conditions: human, in vivo, read-out: Vdss; in short: as §2
[10] = Terminal half life in healthy human subjects at […], iv administered 20 mins infusion; type: ADME, organism-based; conditions: in vivo, read-out: beta t1/2 (converted)
[11] = Cmax in healthy human subjects at 2 gram, iv administered in 5 mins infusion; type: ADME, organism-based; parameters: route intravenous; conditions: in vivo; in short: as §2
[12] = Renal clearance in cystic fibrosis patient; type: ADME, organism-based, Kidney; conditions: human, in vivo; read-out: CL_renal
[13] = Total clearance in cystic fibrosis patient at […], iv administered 20 mins infusion; type: ADME, organism-based; conditions: human, in vivo
[14] = tested on: Homo sapiens; experiment: fT>MIC in cystic fibrosis patient at 6 gram/70kg, iv administered as 2 mg/l infusion every 6 hrs; type: functional; in short: as §1
[15] = tested on: Homo sapiens; experiment: fT>MIC in cystic fibrosis patient at 6 gram/70kg, iv administered as 1 mg/l infusion every 8 hrs; type: functional; in short: as §1
[16] = Renal clearance in healthy human subjects; type: ADME, organism-based, Kidney; conditions: in vivo, read-out: CL_renal
[17] = Cmax in cystic fibrosis patient at 2 gram, iv administered in 5 mins infusion; type: ADME, organism-based; parameters: route intravenous; conditions: human, in vivo; in short: as §2
[18] = Total clearance in cystic fibrosis patient at 2 gram, iv administered in 5 mins infusion; type: ADME, organism-based; conditions: human, in vivo; in short: as §2
[19] = Mean residence time in healthy human subjects at 2 gram, iv administered in 5 mins infusion; type: ADME, organism-based; conditions: in vivo; in short: as §2
[20] = tested on: Homo sapiens; experiment: fT>MIC in healthy human subjects at 6 gram/70kg, iv administered as 12 mg/l infusion every 6 hrs; type: functional; in short: as §1
[21] = Terminal half life in healthy human subjects at 2 gram, iv administered in 5 mins infusion; type: ADME, organism-based; conditions: in vivo, read-out: beta t1/2 (converted); in short: as §2
[22] = tested on: Homo sapiens; experiment: fT>MIC in cystic fibrosis patient at 6 gram/70kg, iv administered as 6 mg/l infusion
[23] = tested on: Homo sapiens; experiment: fT>MIC in healthy human subjects at 6 gram/70kg, iv administered as 4 mg/l infusion every 6 hrs; type: functional; in short: as §1
[24] = Total clearance in healthy human subjects at 2 gram, iv administered in 5 mins infusion; type: ADME, organism-based; conditions: in vivo; in short: as §2
[25] = Mean residence time in cystic fibrosis patient at 2 gram, iv administered in 5 mins infusion; type: ADME, organism-based; conditions: human, in vivo; in short: as §2
[26] = tested on: Homo sapiens; experiment: fT>MIC in healthy human subjects at 6 gram/70kg, iv administered as 3 mg/l infusion every 8 hrs; type: functional; in short: as §1

**Q.** Which “fT>MIC” value [1] does the source give for `CC(C)(O/N=C(\C(=O)N[C@@H]1C(=O)N2C(C(=O)[O-])=C(C[n+]3ccccc3)CS[C@H]12)c1csc(N)n1)C(=O)O` [CEFTAZIDIME] here?
**A.** The value was “>=40%”.

**Q.** And the half-life [2]?
**A.** Its half-life is 1.48 h.

**Q.** And the half-life [3]?
**A.** Its half-life is 1.5 h.

**Q.** What about the Vdss [4] of the same compound?
**A.** The Vdss was 14.3 L.

**Q.** What about the “fT>MIC” value [5] of the same compound?
**A.** The value was “>=40%”.

**Q.** And the clearance [6]?
**A.** The clearance was 101 mL/min.

**Q.** And the clearance [7]?
**A.** Its clearance is 133 mL/min.

**Q.** And the clearance [8]?
**A.** Its clearance is 127 mL/min.

**Q.** And the Vd [9]?
**A.** Its Vd is 9.14 L.

**Q.** And the half-life [10]?
**A.** Its half-life is 1.76 h.

**Q.** What about the Cmax [11] of the same compound?
**A.** The Cmax was 210 µg/mL.

**Q.** And the CL renal [12]?
**A.** The CL renal was 125 mL/min.

**Q.** And the clearance [13]?
**A.** Its clearance is 142 mL/min.

**Q.** What about the “fT>MIC” value [14] of the same compound?
**A.** Its value is “>=65%”.

**Q.** What about the “fT>MIC” value [15] of the same compound?
**A.** The value was “>=65%”.

**Q.** What about the CL renal [16] of the same compound?
**A.** The CL renal was 100 mL/min.

**Q.** And the Cmax [17]?
**A.** The Cmax was 445 µg/mL.

**Q.** What about the clearance [18] of the same compound?
**A.** Its clearance is 89.5 mL/min.

**Q.** And the MRT [19]?
**A.** The MRT was 2.1 h.

**Q.** And the “fT>MIC” value [20]?
**A.** The value was “>=40%”.

**Q.** And the half-life [21]?
**A.** Its half-life is 1.94 h.

**Q.** And the “fT>MIC” value [22]?
**A.** The value was “>=40%”.

**Q.** What about the “fT>MIC” value [23] of the same compound?
**A.** The value was “>=65%”.

**Q.** And the clearance [24]?
**A.** The clearance was 110 mL/min.

**Q.** What about the MRT [25] of the same compound?
**A.** The MRT was 1.54 h.

**Q.** And the “fT>MIC” value [26]?
**A.** The value was “>=65%”.

Source: ChEMBL document CHEMBL1240401, “Population pharmacokinetic comparison and pharmacodynamic breakpoints of ceftazidime in cystic fibrosis patients and healthy volunteers” (Antimicrob Agents Chemother, 2010)
